Reference: the RNAGym collection of RNA variant scans (doi:10.1126/science.aae0568)
Variants at the floor of the assay were thinned out.

B1: tRNA (parent)
chain: GUUCCGUUGGCGUAAUGGUAACGCGUCUCCCUCCUAAGGAGAAGACUGCGGGUUCGAGUCCCGUACGGAACG

Variants of: B1
Test: yeast fitness relative to wild type (ratio to wild type); higher = fitter; tRNA-Arg(CCU), competitive growth, 37 C, YPD
Procedure, shortened: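 Start and end populations of a pooled competition were compared by 100-nucleotide paired-end sequencing of gene amplicons. The Saccharomyces cerevisiae strains carried tRNA-Arg(CCU) gene variants at the native genomic locus, synthesised with a 3% per-site mutation rate at 69 sites, and competed in YPD at 37°C for 24 hours in six parallel replicates. Darwinian fitness relative to wild type was based on the change in genotype frequencies. Genotypes required ≥ 100 starting reads, and estimates < 0.5 were set to 0.5.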

Variant	yeast fitness
C24G C29A A43U A57G G68C	≤ 0.5
C24U C29G A43C C55G G68A	≤ 0.5
C24G U54C C55A A65U	≤ 0.5
C24G G38C A65C	0.513
C24G A37U C55U G67C	≤ 0.5
C24G G50A A57G	≤ 0.5
C24U C31G U32A	0.504
C24G U26A C46A G58C	≤ 0.5
C24U G25A C30U C46A A65U	0.562
C24U C27A C30U C46G	≤ 0.5
C24A U26G A43C C62G G63A C66G A69G	0.531
C24G G39A	0.643
C24G A36G A45G	≤ 0.5
C24G C33G U53C C55U	0.567
C24U A37U A43U	0.646
C24G A37G G67C	0.549
C24G G25C C30G U32C G58A C60U	≤ 0.5
C24G C30U C34A A45G G51A	≤ 0.5
C24G C31U G50C C60G G63A	0.545
C24G A37U U47A	≤ 0.5
C24G G63A	0.554

Variant	yeast fitness
C24G C30G G39A	0.593
C24G C27G A37G	0.575
C24U A45C G58C	0.554
C24G U26C C31U	0.747
C24U C49G G52C	0.503
C24U C29G C62G	≤ 0.5
C24G U28G C29G U35G U47A	0.606
C24G G25C C66A	≤ 0.5
C24U C55G A57C	≤ 0.5
C24G C29A C30U G50A C62U	≤ 0.5
C24G G41A C46U A65G	≤ 0.5
C24U C49U G56C	0.542
C24G G52C	≤ 0.5
C24G G52A	0.566
C24A U26G A43C C60U C62G G63A C66G A69G	≤ 0.5
C24G C27A A45C C62G C66U	≤ 0.5
C24U C34A G48C	0.693
C24G C30U C31U C61U G67C	≤ 0.5
C24U C31A C33A C34U C46A A69C	0.546
C24G A40G G50C	0.599
C24U C55G G63C	0.528

Variant	yeast fitness
C24G C31A C66U	≤ 0.5
C24G C30U C46A	0.616
C24G C30U G44C	≤ 0.5
C24U C61A G67A	≤ 0.5
C24G C30A G44C U47C U59A A69C A70C	0.884
C24U A45C C49G A69C	≤ 0.5
C24U C49A U64C	1.04
C24U C27U G39C	≤ 0.5
C24U C49G A65U	≤ 0.5
C24G C31G C61G	0.507
C24G C27U C33U G50A	≤ 0.5
C24G C27U C33U G50C	≤ 0.5
C24G A37G C61U	≤ 0.5
C24U A36C A45C C55U A70U	≤ 0.5
C24G C34U U53C C55G C62A	≤ 0.5
C24G G38C C62A	0.852
C24U C30U C60A	0.532
C24G G56C U59C	≤ 0.5
C24A U47G G68A	≤ 0.5
C24U A40C G68C	0.502
C24G C46U A69U	0.595

Variant	yeast fitness
C24G G25C A40C A42U U47A C61G C66G	0.509
C24G A40G A43G	≤ 0.5
C24G C31G G50A G68C	≤ 0.5
C24U G25A C30U C46A	0.829
C24G A36C C49U A70C	≤ 0.5
C24U A65G	0.924
C24U A65U	0.894
C24G C30G G52A C60A	≤ 0.5
C24A U59C	0.553
C24U C30A A37G U64A C66U A70G	≤ 0.5
C24G C29U G51C	0.576
C24U C31G U54C C62G	≤ 0.5
C24U A42U G51C	≤ 0.5
C24U A36G U47A	0.529
C24G C33U A37U G67A	≤ 0.5
C24G C29A A43U G68C	0.561
C24G A37U A42G	≤ 0.5
C24U A36U A43G	0.509
C24G U26A A65C	≤ 0.5
C24U C31U C49U A70C	0.643
C24G G58C C62U	≤ 0.5
